# mIAP act: activators of mouse IAP, primary screen, biochemical, luminescence, uHTS | muIAP, CDP-Star luminescence, 30 min; stronger effect = higher value; 1 = vehicle-only enzyme signal, 0 = enzyme-free wells | activation factor at 10 µM | hit rate 0.24% among 330,000 | AID 2805, 2010;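 active = activation factor of at least 2 at 20 µM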
#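 Assay system: mouse IAP enzyme / Compound: DMSO-dissolved test compounds / Timing: 30 min, room temperature / Measured by: luminescence from enzymatic CDP-Star hydrolysis / Control set: DMSO-only wells, enzyme-free buffer wells as negative control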
# hIAP block: human IAP inhibitors, primary screen, biochemical, luminescence, uHTS. inhibition, % at 10 µM. purified IAP, CDP-Star luminescence, 30 min. hit rate 0.12% among 330,000. Intestinal-type alkaline phosphatase (Homo sapiens), P09923;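 active = inhibition reaching a set limit with compound at 10 µM in the primary screen, cut at about 35% in these data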;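 also: plate controls were DMSO wells with enzyme for no effect and no-enzyme buffer wells for full effect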
# Target sequence (P09923 whole entry, looked up): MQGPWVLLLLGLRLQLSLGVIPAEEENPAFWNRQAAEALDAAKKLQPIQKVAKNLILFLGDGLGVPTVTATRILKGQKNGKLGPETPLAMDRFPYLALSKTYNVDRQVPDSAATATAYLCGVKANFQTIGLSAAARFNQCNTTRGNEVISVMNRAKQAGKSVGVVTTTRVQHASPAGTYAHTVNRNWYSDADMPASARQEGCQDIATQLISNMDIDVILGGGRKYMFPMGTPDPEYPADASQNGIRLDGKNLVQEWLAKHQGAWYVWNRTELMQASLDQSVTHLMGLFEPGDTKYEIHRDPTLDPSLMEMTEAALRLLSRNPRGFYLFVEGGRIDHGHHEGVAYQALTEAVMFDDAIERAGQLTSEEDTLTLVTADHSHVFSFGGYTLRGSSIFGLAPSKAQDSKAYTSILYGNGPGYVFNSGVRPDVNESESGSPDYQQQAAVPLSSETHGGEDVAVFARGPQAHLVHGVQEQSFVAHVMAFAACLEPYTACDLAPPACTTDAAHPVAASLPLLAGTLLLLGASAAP
# hIAP act: human IAP activators, primary screen, biochemical, luminescence, uHTS | Intestinal-type alkaline phosphatase (Homo sapiens), P09923 | purified human IAP, CDP-Star luminescence, 30 min; stronger effect = higher value; 1 = vehicle-only enzyme, 0 = enzyme-free background | activation factor at 10 µM | hit rate 0.16% among 330,000;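 active = activation factor of the enzyme at least 2-fold when tested at 20 µM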
# bIAP activator: bovine intestinal alkaline phosphatase activators, primary screen, biochemical, bovine IAP, CDP-star luminescence; alkaline phosphatase, intestinal [Bos taurus]; purified bovine IAP, 30 min; stronger effect = higher value; fold of DMSO-control signal, blank-subtracted; activation factor at 20 µM; hit rate 0.17% among 200,000; AID 1016, 2008;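 active = activation factor of 2 or more at 20 µM, a signal rise over negative controls twice the positive control's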
# bIAP inh: bovine intestinal alkaline phosphatase inhibitors, primary screen, selectivity assay for TNAP inhibitor project, biochemical, bovine IAP, CDP-star luminescence. purified bovine IAP, 30 min. inhibition, % at 20 µM. 190,000 tested, under 10 active. AID 1019, 2008;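 active = over 50% inhibition of intestinal alkaline phosphatase at 20 µM in the single-dose screen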
#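 test system = bovine IAP enzyme | medium = DEA buffer 100 mM, pH 9.8, with MgCl2 1.0 mM, ZnCl2 0.02 mM | detection = luminescence | dosing = single compound dose of 20 µM, 2% DMSO final | incubation = 30 min reaction at room temperature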
# mIAP inh: inhibitors of mouse IAP, primary screen, biochemical, luminescence, uHTS; intestinal alkaline phosphatase [Mus musculus]; purified mouse IAP, CDP-Star luminescence, 30 min; inhibition, % at 10 µM; hit rate 0.2% among 330,000; AID 2806, 2010;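 active = inhibition of at least 40% at 10 µM in the primary screen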;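 also: plate controls were DMSO with enzyme for no effect and no enzyme wells for full effect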
# mIAP inh confirm: inhibitors of mouse IAP, confirmation, biochemical, luminescence, single concentration. shares compounds with mIAP inh. purified mouse IAP, CDP-Star luminescence, 30 min. inhibition, % at 10 µM. hit rate 4.7% among 11,000. AID 434971, 2010;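 active = inhibition of at least 40% at 10 µM in either of the two replicates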;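 also: plate controls were DMSO wells with enzyme for no effect and buffer wells lacking enzyme for full effect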
# The depositor's hits bear a star; i = inactive; x = not tested or not shown; ! = not confirmed by another sample. The list is not random: actives were taken first. Their share in the collection is about 0.72%.
SMILES,mIAP act,hIAP block,hIAP act,bIAP activator,bIAP inh,mIAP inh,mIAP inh confirm
CS(=O)(=O)c1ccc(C(=O)Nc2nc(-c3ccco3)c(-c3ccco3)s2)cc1,0.401,3.7,0.963,x,x,59.9*,69.5*
Cc1ccc2[nH]c(=O)c(C(c3nnnn3Cc3ccccc3)N3CCc4ccccc43)cc2c1 (stereo unspecified),0.448,-4.5,1.04,0.9,6.3,55.2*,64.3*
Cc1cccc(NC(=O)NC(C)CCc2ccccc2)c1 (stereo unspecified),2.8*,-4.5,1.04,1.1,-13.0,-179.9,-182.8
COc1ccc(-c2oc3ccc(N4CCOCC4)cc3c2C#CC2(O)CCCCC2)cc1,1.05,-10.2,1.1,x,x,-5.2,x
CC(=O)Nc1ccc(NC(=O)COC(=O)[C@@H]2CCCN2C(=O)c2cccs2)cc1,0.929,3.7,0.963,x,x,7.1,x
Clc1cccc(-c2ccc(C3Nc4cccc5cccc(c45)N3)o2)c1,0.742,-8.3,1.08,x,x,25.8,x
CCCCn1c(N)c(N(CCC(C)C)C(=O)CCN2C(=O)C3CC=CCC3C2=O)c(=O)[nH]c1=O (stereo unspecified),1.01,7.0,0.93,x,x,-1.4,x
C=C(C)c1cccc(C(C)(C)NC(=O)NC(c2ccccc2)c2ccc(OC)cc2)c1 (stereo unspecified),12*,-81.9,1.82,0.9,5.4,i,-358.7
CCCCC1=CC2=C(c3ccco3)C(=O)C(C)(OC(=O)c3ccc(OC)cc3)C(=O)C2=CN1Cc1ccc2c(c1)OCO2 (stereo unspecified),0.565,20.1,0.799,x,x,43.5*,49.7*
CCN(CC(=O)NC1CCCC1)S(=O)(=O)c1ccc(F)cc1,1.08,19.7,0.803,x,x,-8.5,x
O=C(NN1C(=O)/C(=C/C=C/c2ccccc2)SC1=S)c1ccncc1,0.795,2.6,0.974,1.1,-7.0,20.5,x
C=Cc1c(C)c2cc3[nH]c(cc4nc(cc5nc(cc1[nH]2)C(C)=C5CCC(=O)O)C(CCC(=O)O)=C4C)c(C)c3C=C,0.579,14.0,0.86,x,x,42.1*!,42.1*
Cc1ccc(-n2ncc3c(NCc4ccco4)ncnc32)c(C)c1,1.09,-19.3,1.19,0.9,11.4,-9.3,x
C#CCOCCOCCOCCNc1nc(N2CCN(C(=O)CCCCCCCCCCNC(=O)[C@H]([C@@H](C)CC)n3cc(CCCCN=C(N)N)nn3)CC2)nc(N2CCN(C(=O)CCCCCCCCCCNC(=O)[C@H](CCCN=C(N)N)n3cc(C[C@@H](C)CC)nn3)CC2)n1,4.43*,-48.7,1.49,x,x,-343.3,i
O=C(CNC(=O)c1cccc(F)c1)NC1CC1,0.952,-15.3,1.15,x,x,4.8,x

# Screening results (PubChem BioAssay)
